Measured values as given in ChEMBL document CHEMBL1821649, “Synthesis, characterization of some benzazoles bearing pyridine moiety: search for novel anticancer agents” (2011).

What was measured:
Assay type in all cases: functional
UACC-257 = assay: Antitumor activity against human UACC257 cells after 48 hrs by SRB assay; conditions: UACC-257, 48 h
Procedure, shortened: (§1)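 NCI-60 human cancer cell line panel run under the NCI Drug Evaluation Branch protocol. Compounds were first screened at a single dose. Those meeting preset inhibition thresholds were retested at five 10-fold dilutions. Output was percent growth of treated cells, given as % growth inhibition. GI50, TGI and LC50 values were derived from the five-dose data.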

OVCAR-3 = assay: Antitumor activity against human OVCAR3 cells after 48 hrs by SRB assay; conditions: OVCAR-3, 48 h
Procedure, shortened: (§2)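 NCI-60 human tumour cell panel run under the National Cancer Institute Drug Evaluation Branch protocol. Compounds passing a single-dose prescreen were retested on all lines at five 10-fold dilutions. Growth was expressed as percent growth of treated cells. Response parameters were GI50 (molar concentration giving 50% growth inhibition), TGI (total growth inhibition) and LC50 (median lethal concentration).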

SF-539 = assay: Antitumor activity against human SF539 cells after 48 hrs by SRB assay; conditions: SF-539, 48 h; procedure, shortened: as §2
HOP-92 = assay: Antitumor activity against human HOP92 cells after 48 hrs by SRB assay; conditions: HOP-92, 48 h; procedure, shortened: as §2
K562 = assay: Antitumor activity against human K562 cells after 48 hrs by SRB assay; conditions: K562, 48 h; procedure, shortened: as §2
BT-549 = assay: Antitumor activity against human BT549 cells after 48 hrs by SRB assay; conditions: BT-549, 48 h; procedure, shortened: as §2
SK-OV-3 = assay: Antitumor activity against human SKOV3 cells after 48 hrs by SRB assay; conditions: SK-OV-3, 48 h; procedure, shortened: as §2
U-251 = assay: Antitumor activity against human U251 cells after 48 hrs by SRB assay; conditions: U-251, 48 h; procedure, shortened: as §1
COLO 205 = assay: Antitumor activity against human COLO205 cells after 48 hrs by SRB assay; conditions: COLO 205, 48 h; procedure, shortened: as §2
SF-295 = assay: Antitumor activity against human SF295 cells after 48 hrs by SRB assay; conditions: SF-295, 48 h; procedure, shortened: as §2
TK-10 = assay: Antitumor activity against human TK10 cells after 48 hrs by SRB assay; conditions: TK-10, 48 h; procedure, shortened: as §1
MCF7 = assay: Antitumor activity against human MCF7 cells after 48 hrs by SRB assay; conditions: MCF7, 48 h; procedure, shortened: as §2
HT-29 = assay: Antitumor activity against human HT-29 cells after 48 hrs by SRB assay; conditions: HT-29, 48 h; procedure, shortened: as §2
NCI-H322M = assay: Antitumor activity against human NCI-H322M cells after 48 hrs by SRB assay; procedure, shortened: as §2
OVCAR-4 = assay: Antitumor activity against human OVCAR4 cells after 48 hrs by SRB assay; conditions: OVCAR-4, 48 h; procedure, shortened: as §2
ACHN = assay: Antitumor activity against human ACHN cells after 48 hrs by SRB assay; procedure, shortened: as §2
MDA-MB-435 = assay: Antitumor activity against human MDA-MB-435 cells after 48 hrs by SRB assay; conditions: MDA-MB-435, 48 h; procedure, shortened: as §2
SW-620 = assay: Antitumor activity against human SW620 cells after 48 hrs by SRB assay; conditions: SW-620, 48 h; procedure, shortened: as §1
[1] = Antitumor activity against human […] cells after 48 hrs by SRB assay; procedure, shortened: as §2
Malme-3M = assay: Antitumor activity against human MALME-3M cells after 48 hrs by SRB assay; procedure, shortened: as §2
NCI-H522 = assay: Antitumor activity against human NCI-H522 cells after 48 hrs by SRB assay; conditions: NCI-H522, 48 h; procedure, shortened: as §2
HCT-15 = assay: Antitumor activity against human HCT15 cells after 48 hrs by SRB assay; conditions: HCT-15, 48 h; procedure, shortened: as §2
NCI-H460 = assay: Antitumor activity against human NCI-H460 cells after 48 hrs by SRB assay; conditions: NCI-H460, 48 h; procedure, shortened: as §2
NCI-H23 = assay: Antitumor activity against human NCI-H23 cells after 48 hrs by SRB assay; conditions: NCI-H23, 48 h; procedure, shortened: as §2
T47D = assay: Antitumor activity against human T47D cells after 48 hrs by SRB assay; procedure, shortened: as §1
CCRF-CEM = assay: Antitumor activity against human CCRF-CEM cells after 48 hrs by SRB assay; procedure, shortened: as §2
MDA-MB-231 = assay: Antitumor activity against human MDA-MB-231 cells after 48 hrs by SRB assay; conditions: MDA-MB-231, 48 h; procedure, shortened: as §2
NCI-H226 = assay: Antitumor activity against human NCI-H226 cells after 48 hrs by SRB assay; conditions: NCI-H226, 48 h; procedure, shortened: as §2
IGROV-1 = assay: Antitumor activity against human IGROV1 cells after 48 hrs by SRB assay; conditions: IGROV-1, 48 h; procedure, shortened: as §2
DU-145 = assay: Antitumor activity against human DU145 cells after 48 hrs by SRB assay; conditions: DU-145, 48 h; procedure, shortened: as §2
UACC-62 = assay: Antitumor activity against human UACC62 cells after 48 hrs by SRB assay; conditions: UACC-62, 48 h; procedure, shortened: as §1
[2] = read-out: LC50 (the source's name)

`Cc1cc2nc(-c3c(N)ncc(C#N)c3-c3ccc(Cl)cc3)[nH]c2cc1C` gave a GI50 (UACC-257) of 11.4 µM, an LC50 (UACC-257) greater than 100 µM and a TGI (UACC-257) of 82.6 µM. For the same compound, the GI50 (OVCAR-3) was 13.9 µM, the TGI (OVCAR-3) was 76 µM and the CC50 (OVCAR-3; [2]) was greater than 100 µM. For the same compound, the GI50 (SF-539) was 2.07 µM, the TGI (SF-539) was 5.78 µM and the CC50 (SF-539; [2]) was 27 µM. It also gave a GI50 (HOP-92) of 0.275 µM, an LC50 (HOP-92) of 44.2 µM and a TGI (HOP-92) of 5.23 µM. For the same compound, the GI50 (K562) was 31.5 µM, the LC50 (K562) was greater than 100 µM and the TGI (K562) was greater than 100 µM. The GI50 (BT-549) was 37.6 µM, the TGI (BT-549) was greater than 100 µM and the CC50 (BT-549; [2]) was greater than 100 µM. The GI50 (SK-OV-3) was 11.9 µM, the LC50 (SK-OV-3) was 65.1 µM and the TGI (SK-OV-3) was 27.9 µM. For the same compound, the GI50 (U-251) was 5.48 µM, the TGI (U-251) was 21.4 µM and the CC50 (U-251; [2]) was 66.2 µM. It also gave a GI50 (COLO 205) of 6.24 µM, an LC50 (COLO 205) greater than 100 µM and a TGI (COLO 205) of 83.4 µM. It also gave a GI50 (SF-295) of 10 µM, a TGI (SF-295) of 27.5 µM and a CC50 (SF-295; [2]) of 75.6 µM. The GI50 (TK-10) was 4.67 µM, the TGI (TK-10) was 21.3 µM and the CC50 (TK-10; [2]) was 69.5 µM. It also gave a GI50 (MCF7) of 9.34 µM, a TGI (MCF7) greater than 100 µM and a CC50 (MCF7; [2]) greater than 100 µM. It also gave a GI50 (HT-29) of 6.06 µM, a TGI (HT-29) greater than 100 µM and a CC50 (HT-29; [2]) greater than 100 µM. It also gave a GI50 (NCI-H322M) of 27.7 µM, a TGI (NCI-H322M) greater than 100 µM and a CC50 (NCI-H322M; [2]) greater than 100 µM. For the same compound, the GI50 (OVCAR-4) was 4.4 µM, the TGI (OVCAR-4) was 25.4 µM and the CC50 (OVCAR-4; [2]) was greater than 100 µM. For the same compound, the GI50 (ACHN) was 11.1 µM, the TGI (ACHN) was greater than 100 µM and the CC50 (ACHN; [2]) was greater than 100 µM. It also gave a GI50 (MDA-MB-435) of 2.62 µM, an LC50 (median lethal concentration) (MDA-MB-435) greater than 100 µM and a TGI (MDA-MB-435) greater than 100 µM. It also gave a GI50 (SW-620) of 32.4 µM, a TGI (SW-620) greater than 100 µM and a CC50 (SW-620; [2]) greater than 100 µM. The GI50 [1] was 19.8 µM, the TGI [1] was 84.2 µM and the CC50 [1, 2] was greater than 100 µM. The GI50 (Malme-3M) was 14.5 µM, the LC50 (Malme-3M) was greater than 100 µM and the TGI (Malme-3M) was 78.8 µM. It also gave a GI50 (NCI-H522) of 4.07 µM, an LC50 (NCI-H522) of 96.5 µM and a TGI (NCI-H522) of 27.9 µM. It also gave a GI50 (HCT-15) of 30.6 µM, a TGI (HCT-15) greater than 100 µM and a CC50 (HCT-15; [2]) greater than 100 µM. For the same compound, the GI50 (NCI-H460) was 3.04 µM, the LC50 (median lethal concentration) (NCI-H460) was greater than 100 µM and the TGI (NCI-H460) was greater than 100 µM. The GI50 (NCI-H23) was 8.1 µM, the LC50 (NCI-H23) was 99.7 µM and the TGI (NCI-H23) was 30.7 µM. For the same compound, the GI50 (T47D) was 4.63 µM, the TGI (T47D) was greater than 100 µM and the CC50 (T47D; [2]) was greater than 100 µM. The GI50 (CCRF-CEM) was 24.6 µM, the LC50 (CCRF-CEM) was greater than 100 µM and the TGI (CCRF-CEM) was greater than 100 µM. It also gave a GI50 (MDA-MB-231) of 10.5 µM, a TGI (MDA-MB-231) of 44.2 µM and a CC50 (MDA-MB-231; [2]) greater than 100 µM. For the same compound, the GI50 (NCI-H226) was 15 µM, the TGI (NCI-H226) was 46.3 µM and the CC50 (NCI-H226; [2]) was 100 µM. For the same compound, the GI50 (IGROV-1) was 18.7 µM, the LC50 (IGROV-1) was greater than 100 µM and the TGI (IGROV-1) was greater than 100 µM. It also gave a GI50 (DU-145) of 5.68 µM, a TGI (DU-145) of 27.1 µM and a CC50 (DU-145; [2]) of 93.1 µM. The GI50 (UACC-62) was 11 µM, the LC50 (UACC-62) was greater than 100 µM and the TGI (UACC-62) was 53.2 µM.
